The EternaBench riboswitch data

Test system: MS2 coat protein
Experiment: apparent Kd, MS2 coat protein; higher = weaker binding; RNA-MaP array; FMN 200 µM where present
Procedure, shortened: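 Designs were transcribed by stalled E. coli RNA polymerase on Illumina sequencing-chip clusters. They were titrated with SNAP-549-labelled MS2 coat protein from 0.7 or 1.5 nM, doubling to 3 µM, without and then with constant ligand. Buffer: 100 mM Tris-HCl pH 7.5, 80 mM KCl, 4 mM MgCl2, BSA, DTT, yeast tRNA, Tween-20. Green signal was normalised to red-channel RNA signal and control-cluster median Fmax. Apparent Kd is the median of filtered per-cluster binding-curve fits.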

[1] = designed as: OFF switch for flavin mononucleotide, no ligand
[2] = ligand present: flavin mononucleotide, designed as: OFF switch for flavin mononucleotide
[3] = designed as: ON switch for flavin mononucleotide, no ligand
[4] = ligand present: flavin mononucleotide, designed as: ON switch for flavin mononucleotide

Sequence	apparent Kd [1] [nM]	apparent Kd [2] [nM]	apparent Kd [3] [nM]	apparent Kd [4] [nM]
UAAAAGACUAGCAAAUAGACCUUCACAUGAGGAUCACCCAUGUAGGAUAUGAGCAGAAAAUCUGCUCAGAAGGACAUGCUAGUC	3.38	3.6		
AUCAUGUAAGGAUAUCUUACAUGUAUCGAAAGAUACAGUUAAGAGAAGGUACAUGAGGAUCACCCAUGUAUAAC	29	45.5		
GUUUUUUUUAGUUCAUACUAUAAGAUAGAAGGUGAAAUAUUGACAUGAGGAUCACCCAUGUAAUUCAAGGAUAUGUAGUUACUC			34.3	22.7
AGAUACAACCAGAAGGACAUGAGGAUCACCCAUGUAGGAUAUGGGUUACACGUUCCUGUGAAUUGUAACGACGCUACGAAGAGU			113	12.3
AGGAGAAAUGUAGGAUAUGUAUAUAUAUAUGGGCAAAGCGCAUAUAUAUAUACAGAAGGACAUGAGGAUCACCCAUGUUUCCCU	11.4	13.5		
GCGGAACAUGAGGAUCACCCAUGUAUCCGAAAUAUGGACUCACAGGAUAUCCCGAGUUGCCAGUCGGAGAAGGGUGACUCCAGC			12.3	8.09
UUUUUGUUCAAGAAGGAUGUUUUAGUUUAGAUCAUAGGAUAUUGAUAUAUUGUAGACUCAUGUAACAUGAGGAUCACCCAUGUA			101	65.4
UGGUCAUCAUCAGGAUAUUAACGUGGGCUACAUUAAGAAGGGAUAGUGGGAGAGGAUGUGAAACAUGAGGAUCACCCAUGUUGU			13.3	10.6
CAGUACUGAGGAUAUACAUGAGGAUCACCCAUGUGCUUUAGCUAGGAUACUAGCAUCAGUAGAAGGCAGUACUG	12.8	29.4		
CAUGGGACUUCCUCGCGGAACAUGAGGAUCACCCAUGUUGCGGAGGAUAUACUUCGGCGCUCCGAGUAGAAGGCUGCAGAUCCC	24.4	33.1		
GGAGAGGAAACAUGAGGAUCACCCAUGUGAGUGGUCCGAAGAUAGGAUAUCCACACGAGAAGUGUGGAGAAGGAUCACCUCUCC	746	571		
CUUUAGUGAGGAUAUCGGUAGUAAUACAAUAGUAUUACUACUGAGAAGGCACAUGAGGAUCACCCAUGUUCCUC	29.9	233		
UUGCCUCAGAACAUGAGGAUCACCCAUGUGCUGUGGGCAACAUAGGAUAUGAUGGUAUUAUACCGUCAGAAGGAUGAUGGUACU			5.34	5.06
CCACGUCACAUUAACAUGAGGAUCACCCAUGUCUCUUGACAUGAGGAUAUGGAUCCUAAUUGGAUCCAGAAGGCAUGGACGUGG			1370	99.8
GCUUCCCAUGUGAGGAUAUGUAGGGUUAACCCGAGGCAGAAGGCACAUGAGGAUCACCCAUGUUAAAACUUCUA	29	60.6		
UUUUUAUUUGCAGGAUAUUGUAUUUUAUUACUUCAAGAAGGGCAUUACAUGAGGAUCACCCAUGUCUUCCUAUGGUUAACUAGU	12.3	12		
UUGUUAGCAGGAUAUAUCCACGACCACAUGAGGAUCACCCAUGUGGCCGCUUGAGGUUGUAUAGAAGGGCUUUGUU	13.8	14.3		
AAAAUUGGCAGAUAAAAGGUCACACAGGAUAUACUCCCAACAUGAGGAUCACCCAUGUACUGGCGGUAGAAGGGUGGGAUCCUC			50.7	13.5
GGAUGUCAAAGACAUCCAAUACGAACAUGAGGAUCACCCAUGUAGGAUAUGCUACUCAAAGAGUAGCAGAAGGACAUGUGCCUU	33.6	271		
ACUAGAUGCGUGAAAUAACACAUGAGGAUCACCCAUGUGACACAGGAUAUAACCAGAUCAGAAAGUUAGAAGGGUGAGCACGCA			39.2	21.2
AAAAAGUGAGGAUAUACAUGAGGAUCACCCAUGUUAAAAAAGGAAAAAAAAAAAAAAUGUAGAAGGCGCAAAAA	45.3	44		
CAGGAUAGAGGAUAUGCAUAGAUACAGAUUCAUGUAAUCCUACAUGAGGAUCACCCAUGUAGAAGGCUAUCCUG	15.1	35		
GGUACCAUCGCAGGAUAUGCUUUCCUUUGGGAAGCAGAAGGGUGUAACAUGAGGAUCACCCAUGUGGUGCCAGGGCGUGAGCCU			862	48.7
GCCCUUUCUGAGGAUAUUAUCUGGUUCGAUUGAUAAGAAGGCAGUACAUGAGGAUCACCCAUGUGGUUCGUUUG	99.6	242		
CCAUUUCAGUAAGGAUAUAUAAACAUGACGAUACAUGAGGAUCACCCAUGUGUAGAAGGUACUAAUACAUAUAAUACAAUGCUC	19.2	15.7		
UGUCUAUUUGAAGGAUAUCUAAGCAUAAACCGGAGAGAAGGUCAAUUAUACAUGAGGAUCACCCAUGUUGAGAUUGAUGGGUUU	16.2	18.4		
UUAAUCUGAACAUGAGGAUCACCCAUGUAUCUUACCUUAGGACAGGAUAUAGAUGUUAAGAAUUACUAGAAGGGUCAGUAUAUU			42.5	35.9
UGGUACUAGGGAGGAUAUGGGAAGAUACAUGAGGAUCACCCAUGUUUAAGAAUGCAGAGAGGCAACUAGAAGGCCCUAGUACCU			324	18.7

Sequence	apparent Kd [1] [nM]	apparent Kd [2] [nM]	apparent Kd [3] [nM]	apparent Kd [4] [nM]
AAGUCGUGAGGAUAUACAUGGAUAUACAUUUAUGUGGACCUACAUGAGGAUCACCCAUGUAGAAGGCACGAAUA	85.2	69.4		
UUUGGGUGGCUGGAGGAUAUUCUAGUGGUUACAUGAGGAUCACCCAUGUGUCGCGCGGUACGCGAGGAGAAGGCUGGCGGCCGUU			135	35.1
UUGGUUCUCGUAGGAUAUGUAGGAUAUGCCUACAUGAGGAUCACCCAUGUUCGCAUGGCAGAAGGACAGAAGGACGAUCACCAU			378	17.3
GCCAUCGCAUGAGGAUAUCCUCAGCUUUGCUGAGGAGAAGGCAUGUCAAUAGACAUGAGGAUCACCCAUGUAGUUAAGAUGGCA			692	81.3
GUACUGUAGUGAGGAUAUACGAGCUCGAUAGAGCGGCGAUCCAUAUAUACAUGAGGAUCACCCAUGUAGAAGGCACUUCAGUAC	7.07	96.5		
CCAUGGAAUGUAGGAUAUGUCUGACAAAGUCAGACAGAAGGACAUGAGGAUCACCCAUGUAGGAAACAACCACAUAAACCAUGG	6.83	7.08		
AAGCUCUGUGAGAAGGCGCCCUUUGCGGUUGGGCGAGGAUAUCACAUGAGGAUCACCCAUGUCGGUGCAUCAGACAGCGUAUAA	215	40.3		
CGCUGUCACGCAGGAUAUGCAAUGGAUUACAUUGCAGAAGGGCGAUCACAUGAGGAUCACCCAUGUGUAGACAGUGAAGAAGAG			738	45.8
UCAUUUCUGUAAGGAUAUUAAUUCAUGACGAUACAUGAGGAUCACCCAUGUUAAGAAGGUACAAAUACAAAUAAUGCAUUGUUC	11.8	10.6		
CAACUGAGCGUAAAUUACCUGAACAUGAGGAUCACCCAUGUGGAGGAUAUUGACUUAGCAAAACUCGAGAAGGCCACUGGGAUG	39	18.2		
GGCGGCAAUGAGAAGGGUCACAUGAGGAUCACCCAUGUGCUCUUCGCCGUGACAGGAUAUCAUCGCCGUCAGGUUAGAUUUUUG	7.26	26.1		
CGAUUGUAUAGAGGAUAUGUUAUACAUGAGGAUCACCCAUGUGAGGUGGAAAUAUUUAAUUACAUACAGAAGGCUAUACAAUCG	231	237		
AACUCACAUGAGGAUCACCCAUGUGAGGAUAUAUAAAUAUAUAUGUUAUUAUAUAUUUAUAGAAGGCGCGUGAU	44.1	46.9		
GGUCUGAUAUGAGGAUAUGCUCAGGAAUACUGAGCAGAAGGCAUGUGAAAACAUGAGGAUCACCCAUGUAUGAUCUACAGACCA			47	21.8
AACUUCAGAGGAUAUACAUGAGUGAAAAAAGUCUGAUAACUACAUGAGGAUCACCCAUGUAGAAGGCUGUAGCA	29.1	35.4		
UAUAUAUAGUAAGGAUAUGUAUUCAUUUUAUAAACAGAAGGUACUGACAUGAGGAUCACCCAUGUUUUAGUGUGGGCAUGUAGA	81.5	132		
UAUAUAUAGUAAGGAUAUGUAUUUAUGUUAUAAACAGAAGGUACUGACAUGAGGAUCACCCAUGUUUUAGUGUGGGCAUGUAGA	87.9	122		
UGGUCAACAUCAGGAUAUUAACAUGGGCUACACUAAGAAGGGAUAAUGAAAUACGAACUAAACGCACAUGAGGAUCACCCAUGU			34.4	25
CGUGUCAUCGAGAAGGCCUCAACAUGAGGAUCACCCAUGUUGUAAUAUGGGAGGAUAUCGAUGAUACAGCUACGUUUCGUAGCU			18.8	5.8
GGAGAUACAUGAGGAUCACCCAUGUAGGAUAUCGGGCCUAUAUAUGGCGAAAGCCAUAUAUAGGCCGAGAAGGGCGUACACACC	8.07	7.52		
UGUCGGAGCAGAGGAUAUUACAUGAGGAUCACCCAUGUAUGAACCAAUAGCUGGAAACAGCAAUGUAAGAAGGCUGGUCCGACA	12.4	143		
AUAAAUAAGGAGGAUAUCGUAUCGGAAACGAUACGAGAAGGUCUAACAUGAGGAUCACCCAUGUUCCUCAAUAA	37.7	58.5		
AGGAGGUCAGGAUAUGCAUGGCGGGACUUGCGUCGUGGCGUGCAGAAGGGACAUGAGGAUCACCCAUGUGGAGA	86.1	220		
AGGGCGGGAGGAUAUCCAAUAUAUGACAUGAGGAUCACCCAUGUUUCCACUCGUACCUCCGGAGAAGGCCCGCCCA	24.4	22.3		
UCCGAACAUGAGGAUCACCCAUGUCUAAUACGUCAAGGAUAUGGGCGCGGAGAACCGCAACCAGAAGGUGAGAAAU			507	89.4
AAAUACCGGUGAGGAUAUUUUUAAUAGAACUUUAUGAUAUACAUGAGGAUCACCCAUGUUACUUUAAAGAAGGCAUCGGAUAAA	17.5	15.8		
CAUAUGUGAGGAUAUGACAAUGGUAUCUUCGGAUACCAUUGUCAGAAGGCACAUGAGGAUCACCCAUGUGGAUC	222	30.7		
